The text below walks through data of ChEMBL document CHEMBL4145471, “New 1,5 and 2,5-disubstituted tetrazoles-dependent activity towards surface barrier of Candida albicans” (Eur J Med Chem, 2018).

Assay type in all cases: functional
Experiment [1] has as its system Candida albicans. Nature of the experiment: Antifungal activity against Candida albicans ATCC 90028 at 0.125 ug/ml after 18 hrs relative to control. The method, boiled down: (§1)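 Planktonic broth microdilution per M27-A3 in MOPS-buffered RPMI 1640 (pH 7.0), final inoculum 1.8×10^3 cells/mL, compounds 0.0313–16 µg/mL from 1600 µg/mL stocks in ethanol or DMSO. Incubated at 35°C without agitation; OD405 read at 18 and 48 h. % inhibition was derived from test, sterility (no inoculum) and solvent growth-control wells. Amphotericin B at 0.5 µg/mL served as the 100% control.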

The test system of experiment [2] is Candida albicans. Nature of the experiment: Antifungal activity against Candida albicans ATCC 90028 at 0.0625 ug/ml after 48 hrs relative to control. An outline of the steps: as §1
The subject of experiment [3] is Candida albicans. As to the kind of experiment: Antifungal activity against Candida albicans ATCC 90028 at 0.0625 ug/ml after 18 hrs relative to control.
For experiment [4], the system named is Candida albicans. Nature of the experiment: Antifungal activity against Candida albicans ATCC 90028 at 0.5 ug/ml after 48 hrs relative to control. The method, boiled down: as §1
In experiment [5] the test system is Candida albicans. Nature of the experiment: Antifungal activity against Candida albicans ATCC 90028 at 8 ug/ml after 18 hrs relative to control. An outline of the steps: as §1
Experiment [6] has as its system Candida albicans. As to the kind of experiment: Antifungal activity against Candida albicans ATCC 90028 at 4 ug/ml after 48 hrs relative to control. The method, boiled down: as §1
The subject of experiment [7] is Candida albicans. Nature of the experiment: Fungicidal activity against Candida albicans ATCC 90028 at 16 ug/ml after 48 hrs by M27-A3 microdilution method. An outline of the steps: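 After 48 h at 35°C in M27-A3 microdilution plates (compound at 16 µg/mL), 50 µL aliquots from treated and solvent-control wells were diluted 10^4 in PBS and plated on drug-free Sabouraud dextrose agar, then incubated 48 h at 35°C. Reduction R = lg CFU/mL control − lg CFU/mL treated; R ≥ 3 defined as fungicidal.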
Background: Dilution methods test growth across graded concentrations, often in twofold steps.

Experiment [8] relates to Candida albicans. As to the kind of experiment: Antifungal activity against Candida albicans ATCC 90028 at 0.5 ug/ml after 18 hrs relative to control. An outline of the steps: as §1
Experiment [9] deals with Candida albicans. As to the kind of experiment: Antifungal activity against Candida albicans ATCC 90028 at 0.0313 ug/ml after 18 hrs relative to control.
Experiment [10] concerns Candida albicans. Nature of the experiment: Antifungal activity against Candida albicans ATCC 90028 at 16 ug/ml after 48 hrs relative to control. The method, boiled down:
as §1

Experiment [11] relates to Candida albicans. Nature of the experiment: Antifungal activity against Candida albicans ATCC 90028 at 0.25 ug/ml after 48 hrs relative to control. The method, boiled down: (§2)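 Fluconazole (water stock, diluted in RPMI 1640) tested by CLSI M27-A3 broth microdilution against C. albicans ATCC 90028. Inoculum 1.8×10^3 cells/mL in RPMI 1640 buffered with MOPS, pH 7.0. Incubation at 35°C without agitation, read at 18 and 48 h. Growth by OD405 and visually; inhibition % calculated against solvent growth-control wells after subtracting sterility-control wells.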

Experiment [12] deals with Candida albicans. As to the kind of experiment: Antifungal activity against Candida albicans ATCC 90028 at 0.0313 ug/ml after 48 hrs relative to control.
In experiment [13] the test system is Candida albicans. As to the kind of experiment: Antifungal activity against Candida albicans ATCC 90028 at 8 ug/ml after 48 hrs relative to control. The method, boiled down: as §1
The test system of experiment [14] is Candida albicans. Nature of the experiment: Antifungal activity against Candida albicans ATCC 90028 at 0.25 ug/ml after 18 hrs relative to control. The method, boiled down:
as §2

The test system of experiment [15] is Candida albicans. As to the kind of experiment: Antifungal activity against Candida albicans ATCC 90028 at 2 ug/ml after 18 hrs relative to control. An outline of the steps:
as §1

For experiment [16], the system named is Candida albicans. As to the kind of experiment: Antifungal activity against Candida albicans ATCC 90028 at 4 ug/ml after 18 hrs relative to control. The method, boiled down:
as §1

In experiment [17] the test system is Candida albicans. As to the kind of experiment: Antifungal activity against Candida albicans ATCC 90028 at 1 ug/ml after 18 hrs relative to control. The method, boiled down:
as §1

Experiment [18] has as its system Candida albicans. As to the kind of experiment: Antifungal activity against Candida albicans ATCC 90028 at 2 ug/ml after 48 hrs relative to control. An outline of the steps: as §1
In experiment [19] the test system is Candida albicans. As to the kind of experiment: Antifungal activity against Candida albicans ATCC 90028 at 16 ug/ml after 18 hrs relative to control. The method, boiled down: as §1
The test system of experiment [20] is Candida albicans. Nature of the experiment: Antifungal activity against Candida albicans ATCC 90028 at 1 ug/ml after 48 hrs relative to control. The method, boiled down:
as §1

Experiment [21] relates to Candida albicans. Nature of the experiment: Antifungal activity against Candida albicans ATCC 90028 at 0.125 ug/ml after 48 hrs relative to control. An outline of the steps:
as §1

Molecules are shown by their SMILES.

Turning to `CCOC(=O)CCn1nnnc1-c1ccccc1Cl`, the Activity is reported as 99.93% in [1]; 99.19% in experiment [2]; 99.98% in [3]; 99.06% in experiment [4]; 99.99% in experiment [5]; 99.25% in experiment [6]. Also, the Activity in experiment [7] is given as -0.01 log10CFU/ml; in experiment [8] it was 97.11%; in experiment [9] it was 99.33%; in [10], 99.28%; in experiment [11], 99.02%; in experiment [12], 99.2%. Further, the Activity in [13] was 99.17%; in [14] it was 99.78%; in [15], 92.75%; in experiment [16], 99.9%; in experiment [17], 87.68%; in experiment [18] it was 99.07%. The figures for the Activity in experiment [19], in [20] and in [21] were 99.55%, 99.17% and 99.24%, respectively.
`Clc1ccc(-c2nnn(CCCN3CCOCC3)n2)cc1`: the Activity amounted to 99.95% in experiment [1]; 99.28% in experiment [2]; 100% in [3]; 99.32% in experiment [4]; 96.3% in experiment [5]; 98.97% in [6]. The Activity in experiment [7] came out at 0.34 log10CFU/ml; in experiment [8], 92.34%; in experiment [9], 97.92%; in experiment [10], 99.35%; in experiment [11], 99.24%; in experiment [12] it was 99.12%. In addition, the Activity in [13] came to 98.81%; in [14] it was 99.91%; in [15], 98.31%; in experiment [16], 98.1%; in experiment [17], 98.79%; in experiment [18], 99.61%. The values for the Activity in [19], in experiment [20] and in experiment [21] were 100%, 99.36% and 98.92%, respectively.
Consider `Clc1ccccc1-c1nnn(CCCN2CCOCC2)n1`, for which the Activity in experiment [1] stood at 98.25%; in experiment [2], 99%; in [3], 98.7%; in [4], 98.83%; in experiment [5], 98.97%; in [6] it was 98.91%. The Activity in experiment [7] is -0.08 log10CFU/ml; in experiment [8] it was 98.11%; in [9] it was 100%; in experiment [10], 99.2%; in experiment [11] it was 98.01%; in experiment [12], 99.12%. Besides, the Activity in experiment [13] is 98.97%; in experiment [14], 90.79%; in experiment [15], 92.76%; in [16], 98.62%; in [17], 98.01%; in experiment [18] it was 97.16%. Also, the figures for the Activity in experiment [19], in [20] and in experiment [21] were 99.64%, 99.02% and 98.94%, respectively.
Consider `ClCCCn1nnc(-c2ccccc2Cl)n1`, for which the Activity came to 99.62% in experiment [1]; 99.03% in [2]; 98.61% in experiment [3]; 98.89% in experiment [4]; 98.9% in [5]; 98.5% in experiment [6]. The Activity stood at 0.51 log10CFU/ml in experiment [7]; 98.9% in experiment [8]; 99.97% in [9]; 98.34% in experiment [10]; 98.96% in experiment [11]; 99.17% in [12]. In addition, the Activity in experiment [13] stood at 99.05%; in experiment [14], 99.95%; in experiment [15] it was 95%; in experiment [16], 99.32%; in [17] it was 98.99%; in experiment [18] it was 98.6%. For the same compound, the Activity in experiment [19] was 94.16%; in [20], 98.69%; in [21] it was 99.13%.
In the case of `ClCCCn1nnc(-c2ccccc2)n1`, the Activity in [1] was 99.65%; in experiment [2], 99.76%; in experiment [3], 99.99%; in [4] it was 99.16%; in experiment [5] it was 99.54%; in experiment [6], 99.29%. In addition, the Activity in [7] is reported as -0.23 log10CFU/ml; in experiment [8] it was 99.1%; in experiment [9] it was 99.51%; in [10], 99.22%; in experiment [11], 99.16%; in experiment [12] it was 99.38%. Further, the Activity in experiment [13] is listed as 99.63%; in [14], 98.55%; in [15], 99.25%; in experiment [16], 99.53%; in [17], 62.02%; in [18], 99.57%. Also, the Activity amounted to 99.36% in experiment [19], 97.6% in experiment [20] and 99.19% in experiment [21].
For `CCOC(=O)CCn1nnnc1-c1ccccc1`, the Activity was found to be 99.99% in [1]; 99.26% in [2]; 99.37% in experiment [3]; 98.96% in experiment [4]; 99.4% in experiment [5]; 98.91% in experiment [6]. Further, the Activity turned out to be 0.16 log10CFU/ml in experiment [7]; 98.87% in experiment [8]; 99.69% in experiment [9]; 98.96% in experiment [10]; 98.01% in experiment [11]; 99.23% in [12]. The Activity in [13] is given as 99.02%; in experiment [14] it was 95.76%; in experiment [15], 90.79%; in experiment [16], 98.44%; in [17], 95.93%; in experiment [18] it was 97.06%. Besides, the Activity in experiment [19] is given as 99.13%; in [20], 98.87%; in experiment [21] it was 99.01%.
Take `c1ccc(-c2nnn(CCCN3CCOCC3)n2)cc1`: the Activity was found to be 99.81% in experiment [1]; 99.55% in experiment [2]; 99.93% in [3]; 99.59% in experiment [4]; 99.94% in experiment [5]; 99.15% in [6]. Also, the Activity was -0.34 log10CFU/ml in experiment [7]; 99.52% in [8]; 94.63% in experiment [9]; 99.31% in [10]; 99.13% in [11]; 98.98% in experiment [12]. The Activity in experiment [13] is 98.82%; in experiment [14], 99.96%; in experiment [15], 85.92%; in experiment [16], 99.64%; in experiment [17] it was 80.42%; in [18] it was 98.84%. In addition, the Activity in experiment [19] came out at 97.02%; in experiment [20], 98.87%; in experiment [21], 97.95%.
Regarding `Cc1ccc(-c2nnn(CCCCl)n2)cc1`, the Activity was determined as 98.66% in experiment [1]; 99.12% in experiment [2]; 99.06% in [3]; 98.95% in [4]; 99.06% in experiment [5]; 98.84% in [6]. Further, the Activity in [7] is listed as 0.65 log10CFU/ml; in [8] it was 97.59%; in experiment [9] it was 98.95%; in [10], 98.26%; in experiment [11], 98.79%; in [12] it was 98.94%. Further, the Activity is recorded as 99.08% in experiment [13]; 99.45% in experiment [14]; 98.39% in experiment [15]; 99.63% in experiment [16]; 99.6% in experiment [17]; 98.87% in experiment [18]. The Activity in [19] stood at 98.46%; in experiment [20] it was 98.65%; in experiment [21], 98.92%.
